Most compounds without a hit are left out; they make up all but 2.6% or so of the library.
Rad51 HR inh: human RAD51 strand exchange inhibitors, primary screen, biochemical, fluorescence | inhibition, % at 10 µM | hRad51 DNA strand exchange, fluorescence dequenching | 200,000 compounds, 0.085% hits;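 active means inhibition above 40% at the single screening dose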
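Read-out basis: percent inhibition relative to plate controls and blanks / Assay system: human Rad51 nucleoprotein filaments preassembled on unlabelled ssDNA / Timing: filaments 15 min 37 °C, then compound 30 min / Control set: per-plate controls and blanks / Technique: fluorescence dequenching at 485/520 nm / Compound: 10 µM final, single point / Also added: Fluorescein- and BHQ1-tagged 47-mer duplex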
CHT inh: inhibitors of human choline transporter CHT | AID 488975, 2010 | CHT-expressing cells, membrane potential dye, choline response; active compounds read low | B-score at 10 µM | 310,000 compounds, 0.86% hits;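 active means B-score over 3 SD under the library average, and starting fluorescence ratio not unusually high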;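 further: choline stimulus applied at its EC90 after an EC20 pre-addition; B-score computed on integrated fluorescence ratio after choline addition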
Target sequence (Q9GZV3 whole entry, looked up): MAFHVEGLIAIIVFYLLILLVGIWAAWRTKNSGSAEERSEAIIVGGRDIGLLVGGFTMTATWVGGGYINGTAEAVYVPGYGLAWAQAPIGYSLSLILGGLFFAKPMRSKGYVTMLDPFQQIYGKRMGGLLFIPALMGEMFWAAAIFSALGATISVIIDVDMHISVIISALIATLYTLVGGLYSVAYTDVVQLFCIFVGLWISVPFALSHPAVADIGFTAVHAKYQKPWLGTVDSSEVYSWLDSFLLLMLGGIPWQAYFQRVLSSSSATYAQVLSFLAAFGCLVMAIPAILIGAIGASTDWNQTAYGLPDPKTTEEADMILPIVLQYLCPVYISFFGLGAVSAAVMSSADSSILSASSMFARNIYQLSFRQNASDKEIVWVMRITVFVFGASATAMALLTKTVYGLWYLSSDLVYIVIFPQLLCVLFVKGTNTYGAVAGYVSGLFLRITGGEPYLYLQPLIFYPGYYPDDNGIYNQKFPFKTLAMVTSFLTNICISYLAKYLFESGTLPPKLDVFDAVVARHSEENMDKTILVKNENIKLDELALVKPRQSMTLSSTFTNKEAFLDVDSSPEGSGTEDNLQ
KCC2 mod: KCC2 cotransporter modulators, thallium flux, primary screen, cell-based, HEK293 KCC2, FluoZin-2 fluorescence, MLSMR | 190,000 compounds, 2.2% hits | KCC2 cells, thallium flux FluoZin-2 fluorescence | B-score of Tl+ flux slope (higher = more flux/activation; lower = inhibition) at 10 µM | Solute carrier family 12 member 5 (Homo sapiens), Q9H2X9;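 active means thallium flux slope and its plate-corrected score both differing from the plate sample mean at a set confidence after two filtering rounds, in either direction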;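 further: slope of fluorescence scaled to starting intensity during 10 to 20 s after thallium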
CHT allo act: CHT positive allosteric modulators, primary screen, cell-based, membrane potential dye, choline EC20. CHT-expressing cells; active compounds read high; LV-AA mutant CHT in HEK293 cells. B-score at 10 µM. 310,000 compounds, 0.49% hits. AID 488977, 2010;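 active means initial fluorescence not abnormally high and integrated response B-score, plate-corrected, over 3 SD above library mean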
CHT inh conf: CHT inhibitors, confirmation, cell-based, membrane potential dye, duplicate; shares compounds with CHT inh; CHT-expressing cells, choline membrane potential dye; LV-to-AA substituted CHT, HEK293 cells; CHT activity remaining % of control (active compounds read low), % at 10 µM; 2,400 compounds, 70% hits;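 active means choline transporter activity left, mean of duplicates at 10 µM, below buffer-only control mean minus 3 SD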;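 further: depolarization triggered by choline at its EC90 following an EC20 pre-addition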
HEK293 MPD ctr: membrane potential effects in parental HEK293, counter-screen for CHT inhibitor project, cell-based, membrane potential dye; choline response; active = decrease or increase beyond buffer ±3SD; membrane potential ratio readout (active if shifted either direction beyond buffer ±3SD; no single direction) at 10 µM; 2,400 compounds, 4% hits; shares compounds with CHT inh;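 further: parental cells lack the transporter so any hit is non-specific; ratio is peak minus trough fluorescence over baseline after EC90 choline challenge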
CHT act confirm: CHT activators, confirmation, cell-based, membrane potential dye, duplicate; 2,500 compounds, 91% hits; shares compounds with CHT allo act; CHT-expressing cells, membrane potential dye fluorescence (FDSS); % of choline EC20–EC90 response window; HEK293 expressing CHT LV-AA mutant; choline added at its EC20; activation, % at 10 µM;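 active means primary screen active, with duplicate mean activation above negative control mean plus 3 SD, cut at about 11% in these data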
HEK293 MP dye: membrane potential response in parental HEK293 cells, counter-screen for CHT activator project, cell-based, membrane potential dye | ratio readout change at 10 µM, hits read low | AID 623908, 2012 | shares compounds with CHT allo act | membrane potential dye fluorescence (FDSS); measured after EC20 choline addition | 2,500 compounds, 62% hits;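 active means duplicate-averaged ratio beyond 3 SD from buffer wells, up or down, though filed actives are nearly all decreases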
Numbers stand for hits; 0 = inactive; - = not tested or not shown; ! = repeats disagree.

SMILES | Rad51 HR inh | CHT inh | KCC2 mod | CHT allo act | CHT act confirm | HEK293 MP dye | others
O=[N+]([O-])c1ccc(N2CCCC2)cc1N/N=C1\CN2CCC1CC2 | - | 0 | 0 | 6.5 | 55 | -73
CCN(CC)C1=NC(=[N+](CC)CC)c2ccccc21 | - | 0 | 0 | 8.7 | 64 | -56
O=C(CSC1c2ccccc2-c2ccccc21)N/N=C/c1ccccc1O | 0 | 0 | - | 0 | - | -
O=C(Cn1cc(C(=O)c2ccccc2F)c2ccccc21)NC1CC1 | 0 | 0 | 0 | 0 | - | -
C(#CCN1CCOCC1)COCC#Cc1ccccc1 | 0 | 0 | 0 | 0 | - | -
CCC(C)N1C(=O)/C(=C/c2ccc3c(c2)CCN3CCCCl)C(=O)NC1=S (stereo unspecified) | 0 | -5.9 | 0 | 0 | - | - | CHT inh conf=0;HEK293 MPD ctr=0
O=[N+]([O-])c1ccc(N2CCCCC2)c2ncccc12 | 0 | 0 | 0 | 0 | - | -
c1ccc2c(CN3CCCCCC3)c[nH]c2c1 | 0 | -6 | 0 | 0 | - | - | CHT inh conf=37%;HEK293 MPD ctr=0
CCC/C=C(\CCC)C(NP(=O)(c1ccccc1)c1ccccc1)c1ccccc1 (stereo unspecified) | 0 | 0 | - | 0 | - | -
COc1c(/C=C2/C(=O)NC(=O)N(C)C2=O)c(CCN(C)C(=O)c2ccccc2)cc2c1OCO2 | - | -6.5 | - | 0 | - | - | CHT inh conf=57%;HEK293 MPD ctr=0
CC(=O)O[C@@H]1/C=C/[C@](C)(O)C[C@@H](C)C/C=C/[C@H]2[C@H](O)[C@@](C)(O)[C@@H](C)[C@H]3[C@H](Cc4ccccc4)NC(=O)[C@@]312 | 0 | 0 | - | 0 | - | -
CC(C)(C)n1cc(C(=O)c2ccccc2)cc1-c1ccccc1 | 0 | 0 | 0 | 0 | - | -
Cc1cccc(CCNCc2cc3cccc(C)c3[nH]c2=O)c1 | - | -12.4 | - | 0 | - | - | CHT inh conf=8.5%;HEK293 MPD ctr=0
C[n+]1c(-c2ccccc2)c2cc(N)ccc2c2ccc(N)cc21 | - | 0 | - | 9.2 | 38 | -77
CCC(CC)N1CCN(C(=O)Cc2ccccc2)CC1 | 0 | 0 | 0 | 0 | - | -
Cc1cc(C)[n+](CCCC[n+]2c(C)cc(C)cc2C)c(C)c1 | - | 0 | - | 7.9 | 73 | -99
COc1cc2c3c(c1OC)-c1cc(O)ccc1CC3NCC2 (stereo unspecified) | 0 | 0 | 0 | 0 | 48 | -42
CC(=O)C1C2c3ccccc3O[C@@]1(C)N=c1s/c(=C/c3ccoc3)c(=O)n12 (stereo partly specified) | - | 0 | 0 | 0 | - | -
Cc1ccc(-c2nn(Cc3ccccc3)cc2C(=O)O)cc1 | - | 0 | 0 | 0 | - | -
CC(C)CN1CCN(Cc2cccc3c2OCO3)CC1CCO (stereo unspecified) | 0 | 0 | 0 | 0 | - | -
CCCCn1c(O)c(C(C)=NCCCn2ccnc2)c(=O)[nH]c1=O | 0 | 0 | 0 | 0 | - | -
CC(=NCCCn1ccnc1)c1c(O)n(C)c(=O)n(C)c1=O | 0 | 0 | 0 | 0 | 48 | -34
O=C(Cn1nc(-c2ccc(Cl)cc2)ccc1=O)N1CCC2(CC1)OCCO2 | 0 | 0 | 0 | 0 | - | -
Nc1ccc2ccc3cccc[n+]3c2c1 | - | 0 | - | 0 | - | -
CCOc1ccc(Br)c(C2(O)CC(C)N(C)CC2C)c1 (stereo unspecified) | 0 | 0 | - | 0 | - | -
SMILES | Rad51 HR inh | CHT inh | KCC2 mod | CHT allo act | CHT act confirm | HEK293 MP dye | others
Cc1ccc(-c2cc(-c3ccc(C)cc3)[n+](-c3ccccc3)c(-c3ccc(C)cc3)c2)cc1 | - | -5.52 | - | 0 | - | - | CHT inh conf=65.6%;HEK293 MPD ctr=3.53
CCC(=NCCc1ccccc1)c1c(O)n(C)c(=O)n(C)c1=O | - | -5.6 | 0 | 0 | - | - | CHT inh conf=53%;HEK293 MPD ctr=0
Cc1ccccc1-n1c(O)c(/C=C2/C(c3ccccc3)=Nc3ccccc32)c(=O)[nH]c1=O | 0 | -5.16 | 0 | 0 | - | - | CHT inh conf=52.7%;HEK293 MPD ctr=0
CCN(CC)CCN1Cc2ccccc2C1=N | - | 0 | 0 | 11 | 75 | -73
NCCNc1ccc([N+](=O)[O-])c2cccnc12 | 0 | 0 | - | 6.6 | 32 | -72
Cc1cccc(N2C(=O)NC(=O)/C(=C\c3ccc4c(c3)CCCN4Cc3ccccc3)C2=O)c1 | 0 | 0 | 0 | 0 | - | -
COc1ccc(NC(=O)c2cc([N+](=O)[O-])ccc2N2CCNCC2)cc1 | 0 | 0 | 0 | 0 | 54 | -59
Cc1[nH]n(-c2ccccc2)c(=O)c1C(c1ccc([N+](=O)[O-])cc1)c1c(C)[nH]n(-c2ccccc2)c1=O | 0 | -6.24 | 0 | 0 | - | - | CHT inh conf=36.5%;HEK293 MPD ctr=0
CCCCCn1c(=O)c(C(=O)NCc2ccncc2)c(O)c2ccccc21 | 0 | 0 | - | 0 | 31 | 0
CCOc1ccc(-n2c(O)c(C=NCCN(CC)CC)c(=O)[nH]c2=O)cc1 | 0 | -6.27 | - | 0 | - | - | CHT inh conf=0;HEK293 MPD ctr=0
CCc1ccc(CN2CCN(Cc3ccc(SC)cc3)CC2)cc1 | 0 | 0 | 0 | 0 | - | -
CC(C(=O)c1c[nH]c2ccccc12)N1CCOCC1 (stereo unspecified) | 0 | 0 | 0 | 0 | - | -
CN1CCN(c2ncnc3c2cnn3C)CC1 | 0 | 0 | 0 | 0 | 52 | -59
Cc1cc(C)n2nc(C)[n+](C)c2n1 | 0 | 0 | 0 | 8 | 60 | -34
Cc1nn(Cc2ccccc2)c(C)c1C(=O)O | 0 | 0 | 0 | 0 | - | -
O=C(OCC(=O)c1ccc([N+](=O)[O-])cc1)/C(=C/c1ccc(Cl)cc1)NC(=O)c1ccccc1 | 0 | 0 | 0 | 0 | - | -
Cc1cc(-c2ccccc2)cc(C)[n+]1Cc1ccccc1 | - | 0 | - | 7.4 | 12 | -29
O=C(COc1ccccc1)N1CCN(Cc2c[nH]c3ccccc23)CC1 | 0 | 0 | 0 | 0 | - | -
Cc1cccc(N2CCc3c2nc2ccccc2c3N)c1 | 0 | -9.3! | 0 | 0 | 33 | -56 | CHT inh conf=56%;HEK293 MPD ctr=0
O=[N+]([O-])c1ccc(N2CCCNCC2)c2ncccc12 | 0 | 0 | 0 | 9.3 | 48 | -89
O=C(c1ccco1)c1cn(Cc2ccccc2)c2ccccc12 | 0 | 0 | 0 | 7.4 | 23 | 0
